Source: ChEMBL document CHEMBL1126902, “Synthesis, chemical reactivity, and antitumor evaluation of congeners of carmethizole hydrochloride, an experimental "acylated vinylogous carbinolamine" tumor inhibitor” (J Med Chem, 1993)
Values belong to the compound of their own block, whether it stands above or below them.

Legend:
P388 [1] = assay: Change in tumor cell population in ip implanted P388 Leukemia in mice after administration of compound at 22.8 mg/kg; type: functional, Mus musculus; conditions: route intraperitoneal
In short: (§1)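 Female Portage-CD2F1 mice were inoculated ip with ascitic fluid holding ca. 5.2×10^6 P388 cells. Dosing was ip on days 1-5, starting 24 h after inoculation, by average body weight, as a solution or suspension in saline plus Tween 80. KE is the net log change in viable tumor cell population from start to end of the treatment period.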

[2] = Percent increase in life span of dying mice tested in vivo at 45.5 mg/kg against ip implanted LOX amelanotic melanoma in mice (60-day survivors); type: functional; conditions: Mus musculus, 1440 h, route intraperitoneal
In short: (§2)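 Female CD2F1 mice implanted ip with ascitic fluid carrying ca. 1.7×10^6 LOX amelanotic melanoma cells. Drug given ip on days 1, 5 and 9, starting 24 h after implant, dosed by exact body weight; solutions or suspensions made fresh daily. %ILS is from the median day of death of dying mice versus controls, excluding 60-day survivors.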

[3] = Change in tumor cell population in ip implanted LOX amelanotic melanoma in mice after administration of compound at 45.5 mg/kg; type: functional, Mus musculus; conditions: route intraperitoneal
In short: (§3)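 Female CD2F1 mice were implanted ip with ascitic fluid holding ca. 1.7×10^6 LOX cells. Dosing was ip on days 1, 5 and 9, starting 24 h after implantation, by exact body weight, as a solution or suspension in saline plus Tween 80, freshly prepared daily. KE is the net log change in viable tumor cells from start to end of treatment. Bracketed KE assumes Poisson survival, with 60-day survivors tumor-free.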

P388 [4] = assay: Percent increase in life span of dying mice tested in vivo at 22.8 mg/kg against ip implanted P388 Leukemia in mice; type: functional; conditions: Mus musculus, route intraperitoneal
In short: (§4)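 Portage-CD2F1 female mice inoculated ip with ascitic fluid carrying ca. 5.2×10^6 P388 leukemia cells. Drug given ip daily on days 1-5, starting 24 h after inoculation, dosed by average body weight. %ILS is from the median day of death of dying mice versus controls.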

[5] = Percent increase in life span of dying mice tested in vivo at 91 mg/kg against ip implanted LOX amelanotic melanoma in mice (60-day survivors); type: functional; conditions: Mus musculus, 1440 h, route intraperitoneal
In short: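 Nude CD2F1 female mice were implanted ip with ascitic fluid containing ca. 1.7×10^6 LOX amelanotic melanoma cells. Drug was given ip on days 1, 5 and 9, starting 24 h after implantation, and dosed by exact body weight. Solutions or suspensions were made fresh daily in saline plus Tween 80. %ILS was calculated from the median day of death of dying mice versus controls, excluding 60-day survivors.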

P388 [6] = assay: Change in tumor cell population in ip implanted P388 Leukemia in mice after administration of compound at 11.4 mg/kg; type: functional, Mus musculus; conditions: route intraperitoneal; in short: as §1
[7] = Change in tumor cell population in ip implanted LOX amelanotic melanoma in mice after administration of compound at 22.75 mg/kg; type: functional, Mus musculus; conditions: route intraperitoneal; in short: as §3
P388 [8] = assay: Percent increase in life span of dying mice tested in vivo at 11.4 mg/kg against ip implanted P388 Leukemia in mice; type: functional; conditions: Mus musculus, route intraperitoneal; in short: as §4
[9] = Percent increase in life span of dying mice tested in vivo at 182 mg/kg against ip implanted LOX amelanotic melanoma in mice (60-day survivors); type: functional; conditions: Mus musculus, 1440 h, route intraperitoneal; in short: as §2
[10] = Change in tumor cell population in ip implanted LOX amelanotic melanoma in mice after administration of compound at 182 mg/kg; type: functional, Mus musculus; conditions: route intraperitoneal; in short: as §3
P388 [11] = assay: Change in tumor cell population in ip implanted P388 Leukemia in mice after administration of compound at 45.5 mg/kg; type: functional, Mus musculus; conditions: route intraperitoneal
In short: (§5)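 P388 leukemia: ascitic fluid with ca. 5.2×10^6 cells inoculated ip into Portage-CD₂F₁ female mice. Drug given ip on days 1-5, starting 24 h after inoculation, dosed by average body weight. Vehicle was saline plus Tween 80, as a solution or suspension. KE = net log change in viable tumor cells from start to end of treatment.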

P388 [12] = assay: Percent increase in life span of dying mice tested in vivo at 91 mg/kg against ip implanted P388 Leukemia in mice; type: functional; conditions: Mus musculus, route intraperitoneal
In short: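 Portage-CD2F1 female mice were inoculated ip with ascitic fluid containing ca. 5.2×10^6 P388 leukemia cells. Drug was given ip daily on days 1-5, starting 24 h after inoculation, and dosed by average body weight. %ILS was calculated from the median day of death of dying mice versus controls.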

P388 [13] = assay: Percent increase in life span of dying mice tested in vivo at 45.5 mg/kg against ip implanted P388 Leukemia in mice; type: functional; conditions: Mus musculus, route intraperitoneal; in short: as §4
[14] = Percent increase in life span of dying mice tested in vivo at 22.75 mg/kg against ip implanted LOX amelanotic melanoma in mice (60-day survivors); type: functional; conditions: Mus musculus, 1440 h, route intraperitoneal; in short: as §2
[15] = Change in tumor cell population in ip implanted LOX amelanotic melanoma in mice after administration of compound at 91 mg/kg; type: functional, Mus musculus; conditions: route intraperitoneal; in short: as §3
P388 [16] = assay: Change in tumor cell population in ip implanted P388 Leukemia in mice after administration of compound at 91 mg/kg; type: functional, Mus musculus; conditions: route intraperitoneal; in short: as §5
A549 = assay: Concentration required to inhibit tumor growth in A549, human lung carcinoma (NSCLC) cell line; type: functional, cell-based
In short: (§6)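 Cells grown in RPMI 1640 with 5% fetal calf serum, 5% NuSerum IV and 20 mM HEPES, seeded and allowed to adhere overnight. Compound dissolved in RPMI-1640 plus HEPES and tested over a 5 log range (10 concentrations) for 72 h. Read-out by sulforhodamine B assay. Median-effect dose derived by nonlinear regression of the concentration-effect curve.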

[17] = Concentration required to inhibit tumor growth in […], human breast adenocarcinoma cell line; type: functional; in short: as §6
[18] = Concentration required to inhibit tumor growth in PSN-1, human pancreatic carcinoma cell line; type: functional
In short: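 PSN-1 pancreatic carcinoma cells exposed to compound dissolved in RPMI-1640 plus HEPES at its maximum soluble concentration for 72 h. Read-out by sulforhodamine B colorimetric assay.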

L1210 (Mus musculus) = assay: Concentration required to inhibit tumor growth in L1210, murine lymphocytic leukemia cell line
HT-29 = assay: Concentration required to inhibit tumor growth in HT29, human colon adenocarcinoma cell line; type: functional, cell-based; conditions: Homo sapiens, HT-29; in short: as §6

SMILES: CNC(=O)OCc1nc([S+](C)[O-])n(C)c1COC(=O)NC (stereo unspecified)
- KE (P388 [1]): 1.4
- ILS at 45.5 mg/kg [2]: -8%
- KE [3]: 2
- ILS at 22.8 mg/kg (P388 [4]): 10%
- ILS at 91 mg/kg [5]: -8%
- KE (P388 [6]): 1.4
- KE [7]: 2
- ILS at 11.4 mg/kg (P388 [8]): 10%
- ILS at 182 mg/kg [9]: 2%
- KE [10]: 1.8
- KE (P388 [11]): 0.9
- ILS at 91 mg/kg (P388 [12]): 17%
- ILS at 45.5 mg/kg (P388 [13]): 27%
- ILS at 22.75 mg/kg [14]: -7%
- KE [15]: 2
- KE (P388 [16]): 1.3

- IC50 (A549): > 100 µM
- IC50 (L1210 (Mus musculus)): > 100 µM
- IC50 (HT-29): > 100 µM
SMILES: CNC(=O)OCc1nc(Sc2ccccc2)n(C)c1COC(=O)NC
- IC50 [17]: > 100 µM
- IC50 [18]: > 100 µM

- IC50 (A549): 190 µM
- IC50 (L1210 (Mus musculus)): 11 µM
- IC50 (HT-29): 108 µM
SMILES: CNC(=O)OCc1nc2n(c1COC(=O)NC)CCS2
- IC50 [17]: 147 µM
- IC50 [18]: 118 µM
